In ChEMBL document CHEMBL3526116, “Toxicological evaluation of acyl glucuronides of nonsteroidal anti-inflammatory drugs using human embryonic kidney 293 cells stably expressing human UDP-glucuronosyltransferase and human hepatocytes” (Drug Metab Dispos, 2011):

Columns and labels:
[1] = test system: HEK293; assay: Cytotoxicity against HEK293 cells expressing UGT1A3 assessed as decrease in cell viability by measuring intracellular ATP content at 1 mM by CellTiter-Glo luminescent assay; assay type: ADME, cell-based; conditions: human, hek293, 1000 µM; TDE = time-dependent effect
Summary of the method: (§1)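 UGT1A3 or UGT1A4 stable HEK293 cells, 2 x 10^4 cells/well in 0.1 mL DMEM with 0.5% FBS, drug for 6, 12 or 24 h. Viability from intracellular ATP via CellTiter-Glo luminescence, expressed as percent of control cells. Mean ± SD of triplicates.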

[2] = test system: HEK293; assay: Cytotoxicity against HEK293 cells expressing UGT assessed as decrease in cell viability at 1 mM measured up to 72 hrs by MTT assay; assay type: ADME, cell-based; conditions: human, hek293, 72 h, 1000 µM
Summary of the method: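 Mock and UGT1A3/UGT1A4 stable HEK293 cells given drug for up to 72 h; viability measured by WST-8-based MTT assay.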

[3] = target: T1, UDP-glucuronosyltransferase 1A4 (Homo sapiens, UniProt P22310); assay: Activity of human UGT1A4 expressed in HEK293 cells assessed as enzyme-mediated ketoprofen acyl-beta-D-glucuronide formation at 1 mM measured at 24 hrs by LC-MS/MS analysis; assay type: ADME, cell-based; conditions: hek293, 24 h, 1000 µM
T1 sequence (P22310 whole entry): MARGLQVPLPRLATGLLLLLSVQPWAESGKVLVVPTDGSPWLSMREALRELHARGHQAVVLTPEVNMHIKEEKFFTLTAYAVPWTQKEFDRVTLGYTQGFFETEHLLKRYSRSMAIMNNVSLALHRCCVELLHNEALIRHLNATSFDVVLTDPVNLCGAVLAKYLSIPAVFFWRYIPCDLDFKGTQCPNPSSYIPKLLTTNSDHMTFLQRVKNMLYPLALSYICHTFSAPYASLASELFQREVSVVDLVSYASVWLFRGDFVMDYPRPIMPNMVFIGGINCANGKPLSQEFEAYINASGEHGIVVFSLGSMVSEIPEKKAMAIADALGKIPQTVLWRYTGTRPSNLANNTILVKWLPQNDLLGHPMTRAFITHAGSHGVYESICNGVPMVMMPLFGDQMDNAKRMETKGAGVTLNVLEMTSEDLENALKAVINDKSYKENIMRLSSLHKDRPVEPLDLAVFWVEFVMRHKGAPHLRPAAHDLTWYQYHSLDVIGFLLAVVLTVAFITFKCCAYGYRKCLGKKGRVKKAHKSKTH
Summary of the method: (§2)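 HEK293 stably expressing human UGT1A4, 2 x 10^5 cells/well in DMEM with 0.5% FBS, drug exposure 6–24 h, DMSO ≤0.1% final. Acyl glucuronide in cell fraction and medium measured by LC-MS/MS after methanol/acetic acid (100:1) precipitation and centrifugation. Triplicate determinations.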

[4] = test system: HEK293; assay: Cytotoxicity against HEK293 cells expressing UGT1A4 assessed as decrease in cell viability by measuring intracellular ATP content at 1 mM by CellTiter-Glo luminescent assay; assay type: ADME, cell-based; conditions: human, hek293, 1000 µM; TDE = time-dependent effect; summary of the method: as §1
[5] = test system: HEK293; assay: Cytotoxicity against mock transfected HEK293 cells assessed as decrease in cell viability by measuring intracellular ATP content at 1 mM by CellTiter-Glo luminescent assay; assay type: cell-based; conditions: human, hek293, 1000 µM; TDE = time-dependent effect
Summary of the method: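 Mock-transfected HEK293 cells seeded at 2 x 10^4 cells/well in DMEM with 0.5% FBS, drug added at once and incubated 6, 12 or 24 h. Viability read either by WST-8 (CCK-8) formazan absorbance at 450 nm or by intracellular ATP luminescence (CellTiter-Glo), as percent of control cells; mean ± SD of triplicates. Final DMSO ≤0.1%.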

[6] = test system: HEK293; assay: Genotoxicity in HEK293 cells expressing UGT1A3 assessed as DNA strand breaks at 1 mM after 24 hrs by comet assay; assay type: toxicity, cell-based; conditions: human, hek293, 24 h, 1000 µM
Summary of the method: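 Alkaline comet assay: HEK/UGT1A3 cells seeded 24 h before, treated 24 h in DMEM with 0.5% FBS (vehicle 0.1% DMSO; MMS 0.1 mM positive control). Cells embedded in LMP agarose, lysed 1 h at 4°C at pH 10, unwound 30 min in NaOH/EDTA, electrophoresed 300 mA 20 min, ethidium-stained; tail moment scored on 150-180 comets over >3 experiments, median (IQR).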

[7] = test system: HEK293; assay: Cytotoxicity against HEK293 cells expressing UGT1A4 assessed as decrease in cell viability at 1 mM by MTT assay; assay type: ADME, cell-based; conditions: human, hek293, 1000 µM; TDE = time-dependent effect
[8] = test system: HEK293; assay: Cytotoxicity against HEK293 cells expressing UGT assessed as LDH leakage at 1 mM after 6 to 24 hrs by spectrophotometric analysis relative to total cell LDH level; assay type: ADME, cell-based; conditions: human, hek293, 1000 µM
Summary of the method: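 Stable UGT-expressing or mock HEK293 lines in DMEM with 0.5% FBS, 2 x 10^4 cells/well, drug for 6, 12 or 24 h. LDH released into medium read at 490 nm (690 nm reference); percentage calculated against maximum release from control cells lysed with 1% Triton X-100.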

[9] = test system: HEK293; assay: Cytotoxicity against HEK293 cells expressing UGT1A3 assessed as decrease in cell viability at 1 mM by MTT assay; assay type: ADME, cell-based; conditions: human, hek293, 1000 µM; TDE = time-dependent effect
[10] = test system: HEK293; assay: Cytotoxicity against mock transfected HEK293 cells assessed as decrease in cell viability at 1 mM by MTT assay; assay type: cell-based; conditions: human, hek293, 1000 µM; TDE = time-dependent effect
[11] = target: T2, UDP-glucuronosyltransferase 1A3 (Homo sapiens, UniProt P35503); assay: Activity of human UGT1A3 expressed in HEK293 cells assessed as enzyme-mediated ketoprofen acyl-beta-D-glucuronide formation at 1 mM measured at 24 hrs by LC-MS/MS analysis; assay type: ADME, cell-based; conditions: hek293, 24 h, 1000 µM
T2 sequence (P35503 whole entry): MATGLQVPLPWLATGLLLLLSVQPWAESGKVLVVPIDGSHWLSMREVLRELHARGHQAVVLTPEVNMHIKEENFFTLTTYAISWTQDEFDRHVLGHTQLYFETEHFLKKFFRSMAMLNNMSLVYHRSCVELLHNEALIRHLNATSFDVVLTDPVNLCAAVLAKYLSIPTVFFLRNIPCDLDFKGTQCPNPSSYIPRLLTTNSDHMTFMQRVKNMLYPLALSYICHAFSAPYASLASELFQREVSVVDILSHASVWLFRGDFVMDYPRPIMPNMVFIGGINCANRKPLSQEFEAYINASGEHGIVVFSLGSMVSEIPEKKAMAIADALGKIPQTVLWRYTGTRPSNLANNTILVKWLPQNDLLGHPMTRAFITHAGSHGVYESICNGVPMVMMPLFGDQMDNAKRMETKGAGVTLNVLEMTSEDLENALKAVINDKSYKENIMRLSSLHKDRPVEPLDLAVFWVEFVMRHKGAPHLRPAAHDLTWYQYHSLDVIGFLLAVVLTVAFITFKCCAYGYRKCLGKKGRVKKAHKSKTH
Summary of the method: (§3)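 HEK293 stably expressing human UGT1A3 (G418-selected), 2 x 10^5 cells/well in 1 mL DMEM with 0.5% FBS, exposed immediately to drug for 6, 12 or 24 h; DMSO ≤0.1% final. Cells and medium separated by centrifugation, cell fraction resuspended in PBS; aliquots mixed 1:1 with methanol/acetic acid (100:1), spun, supernatant analysed by LC-MS/MS. Triplicate determinations, mean ± SD.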

[12] = target: T1, UDP-glucuronosyltransferase 1A4; assay: Activity of human UGT1A4 expressed in HEK293 cells assessed as enzyme-mediated ibuprofen acyl-beta-D-glucuronide formation at 1 mM measured at 24 hrs by LC-MS/MS analysis; assay type: ADME, cell-based; conditions: hek293, 24 h, 1000 µM; summary of the method: as §2
[13] = target: T2, UDP-glucuronosyltransferase 1A3; assay: Activity of human UGT1A3 expressed in HEK293 cells assessed as enzyme-mediated ibuprofen acyl-beta-D-glucuronide formation at 1 mM measured at 24 hrs by LC-MS/MS analysis; assay type: ADME, cell-based; conditions: hek293, 24 h, 1000 µM; summary of the method: as §3
[14] = test system: Hepatocyte; assay: Cytotoxicity against human hepatocytes assessed as decrease in cell viability at 1 mM measured at 6 hrs […] in presence of acyl glucuronidation inhibitor (-)-borneol; assay type: cell-based; conditions: 1000 µM
[15] = test system: Hepatocyte; assay: Cytotoxicity against human hepatocytes assessed as decrease in cell viability by measuring intracellular ATP content at 1 mM measured at 6 hrs by CellTiter-Glo luminescent assay in absence of acyl glucuronidation inhibitor (-)-borneol; assay type: cell-based; conditions: 1000 µM
Summary of the method: (§4)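 Human hepatocytes (pooled, cryopreserved), 2 × 10^4 cells/well on collagen in HCM with 0.5% FBS and 10 nM estradiol; 30-min preincubation ± 1 mM (-)-borneol, then drug 6 h. Intracellular ATP measured by CellTiter-Glo luminescence, percent of control cells. Triplicates, mean ± SD.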

[16] = test system: Hepatocyte; assay: Cytotoxicity against human hepatocytes assessed as decrease in cell viability by measuring intracellular ATP content at 1 mM measured at 6 hrs by CellTiter-Glo luminescent assay in presence of acyl glucuronidation inhibitor (-)-borneol; assay type: cell-based; conditions: 1000 µM; summary of the method: as §4
[17] = test system: Hepatocyte; assay: Cellular uptake in human hepatocytes at 1 mM measured at 6 hrs by LC-MS/MS analysis in presence of acyl glucuronidation inhibitor (-)-borneol; assay type: ADME, cell-based; conditions: 1000 µM
Summary of the method: (§5)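 Cryopreserved pooled human hepatocytes on collagen-coated wells, 2 × 10^5 cells/well in HCM medium with 0.5% FBS, preincubated 30 min with or without 1 mM (-)-borneol, then drug for 6 h; DMSO ≤0.2% final. Parent drug in cell fraction measured by LC-MS/MS after methanol/acetic acid extraction. Mean ± SD of triplicates.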

[18] = test system: Hepatocyte; assay: Cellular uptake in human hepatocytes at 1 mM measured at 6 hrs by LC-MS/MS analysis in absence of acyl glucuronidation inhibitor (-)-borneol; assay type: ADME, cell-based; conditions: 1000 µM; summary of the method: as §5

Drug metabolism [3]	Drug metabolism [11]	Drug metabolism [12]	Drug metabolism [13]	Drug uptake [17]	Drug uptake [18]	Structure (SMILES)	Activity [1]	Activity [2]	Activity [4]	Activity [5]	Activity [6]	Activity [7]	Activity [8] [%]	Activity [9]	Activity [10]	Activity [14]	Activity [15]	Activity [16]
metabolite_not_detected	metabolite_detected					CC(C(=O)O)c1cccc(C(=O)c2ccccc2)c1 (configuration not stated) [KETOPROFEN]	tde	Non-toxic	tde	tde	Non-toxic	tde	< 5.4	tde	tde			
		metabolite_not_detected	metabolite_detected	Active	Active	CC(C)Cc1ccc(C(C)C(=O)O)cc1 (configuration not stated) [IBUPROFEN]	tde	Non-toxic	tde	tde	Non-toxic	tde	< 5.4	tde	tde	Toxic	Toxic	Toxic
